SENP8 block-1: human SENP8 protease inhibitors, primary screen, biochemical, fluorescence, Nedd8 protein substrate, uHTS | recombinant SENP8 | inhibition, % at 20 µM | 0.64% of 360,000 active | Sentrin-specific protease 8 (Homo sapiens), Q96LD8 | AID 602440, 2012; in the data active = inhibition mostly above about 40%, no sharp cut-off; inactive = mostly below about 27%
Target sequence (Q96LD8 whole entry, looked up): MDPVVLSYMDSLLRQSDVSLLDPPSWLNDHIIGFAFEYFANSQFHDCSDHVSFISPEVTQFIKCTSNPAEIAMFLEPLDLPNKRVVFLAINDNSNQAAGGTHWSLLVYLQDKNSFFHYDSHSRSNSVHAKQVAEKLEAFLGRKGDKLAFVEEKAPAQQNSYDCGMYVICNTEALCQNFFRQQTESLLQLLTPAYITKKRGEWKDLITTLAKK
SENP7 inh: SENP7 protease inhibitors, primary screen, biochemical, luminescence, uHTS; recombinant SENP7, Z-RLRGG-aminoluciferin luminescence, 40 min; inhibition, % at 5 µM; 1.5% of 330,000 active; AID 434973, 2010;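 active = inhibition above about 50% at the single test dose, limit read from the data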;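 note: plate controls were DMSO with enzyme for no effect and no enzyme buffer wells for full effect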
SENP1 FRET inh: human SENP1 catalytic domain inhibitors, primary screen, biochemical, FRET, uHTS. inhibition, % at 10 µM. 0.21% of 360,000 active. AID 624204, 2012. recombinant SENP1 catalytic domain, CyPet-SUMO1-YPet FRET cleavage;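 active = inhibition at least 30% at 10 µM, raw YFP signal under a set limit, fluorescence ratio 0.5 to 1.5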;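 note: 0% = enzyme with DMSO and 100% = no enzyme wells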
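Controls: no-enzyme wells low, DMSO-plus-enzyme wells high control. Test system: human recombinant His6-tagged SENP1 catalytic domain enzyme. Reagent: SFCypet-SUMO1-SFYpet FRET protein substrate, 25 nM final. Doses: one dose per compound, 10 µM, 0.5% DMSO. Detection: FRET, CFP and YFP emission. Timing: 50 min reaction at room temperature.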
SENP6 block: SENP6 protease inhibitors, primary screen, biochemical, luminescence, uHTS; 1.8% of 330,000 active; Recombinant SENP6 catalytic domain, aminoluciferin luminescence; inhibition, % at 10 µM; AID 2599, 2010;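 active = inhibition above about 50% at the single tested dose, limit read from the data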;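 note: plate controls were DMSO wells with enzyme for no effect and DMSO wells lacking enzyme for full effect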
Target sequence (Q9GZR1 628-1112 limits assumed): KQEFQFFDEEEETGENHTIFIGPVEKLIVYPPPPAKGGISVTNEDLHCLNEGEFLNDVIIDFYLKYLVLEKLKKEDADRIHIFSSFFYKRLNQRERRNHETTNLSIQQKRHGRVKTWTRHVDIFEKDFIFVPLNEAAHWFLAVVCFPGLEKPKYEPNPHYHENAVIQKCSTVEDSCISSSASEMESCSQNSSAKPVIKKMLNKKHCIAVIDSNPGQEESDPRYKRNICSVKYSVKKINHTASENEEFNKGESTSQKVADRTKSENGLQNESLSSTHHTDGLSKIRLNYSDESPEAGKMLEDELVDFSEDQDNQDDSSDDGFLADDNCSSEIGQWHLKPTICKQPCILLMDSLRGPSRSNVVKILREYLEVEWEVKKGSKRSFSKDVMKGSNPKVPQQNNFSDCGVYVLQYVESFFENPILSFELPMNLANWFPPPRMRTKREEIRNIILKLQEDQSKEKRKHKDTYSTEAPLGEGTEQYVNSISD
SENP8 block-2: SENP8 protease inhibitors, primary screen, biochemical, luminescence; Sentrin-specific protease 8 (Homo sapiens), Q96LD8; purified SENP8, Z-RLRGG-aminoluciferin cleavage; inhibition, % at 10 µM; 1.2% of 330,000 active; AID 2540, 2010; in the data active = inhibition above about 50%
HSP90 inh: HSP90 inhibitors, primary screen, cell lysate, luminescence | Rabbit reticulocyte lysate, luciferase refolding luminescence, 3 h | inhibition, % at 5.6 µM | 0.91% of 290,000 active | Heat shock protein HSP 90 (rabbit reticulocyte lysate; luciferase refolding);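 active = inhibition above the screen-wide mean plus 3 SD, computed separately per campaign, cut at about 16% in these data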;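 note: 0% = DMSO wells and 100% = 60 µM geldanamycin wells; inhibitors lower the luminescence because luciferase stays unfolded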
SENP8 confirm: SENP8 protease inhibitors, retest, confirmation, biochemical, luminescence, single concentration | shares compounds with SENP7 inh | Recombinant SENP8, Z-RLRGG-aminoluciferin luminescence, 60 min | inhibition, % at 12.5 µM | 40% of 6,200 active | AID 488912, 2010;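 active = mean inhibition across replicates above about 50%, limit read from the data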
SENP6 conf: SENP6 protease inhibitors, confirmation, biochemical, luminescence, single concentration | shares compounds with SENP7 inh | recombinant SENP6, Z-RLRGG-aminoluciferin luminescence | inhibition, % at 12.5 µM | 58% of 6,200 active
SENP7 conf: SENP7 protease inhibitors, retest, confirmation, biochemical, luminescence, single concentration | shares compounds with SENP7 inh | recombinant SENP7, Z-RLRGG-aminoluciferin luminescence, 40 min | inhibition, % at 12.5 µM | 69% of 6,200 active | AID 488917, 2010
Casp3 select: caspase-3 protease inhibitors, confirmation, selectivity assay for SENP inhibitor project, biochemical, single concentration; purified caspase-3, Z-DEVD-aminoluciferin luminescence, 60 min; shares compounds with SENP7 inh; inhibition, % at 12.5 µM; 60% of 6,200 active; AID 488918, 2010;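 active = mean inhibition above about 50%, limit read from the data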;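 note: plate controls were enzyme with DMSO for no effect and wells without caspase-3 for full effect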
Luc interf: counter-screen for SENP inhibitors: luminescence interference | inhibition, % at 12.5 µM | AID 488919 | Pre-incubated SENP8/Z-RLRGG-aminoluciferin, luciferase luminescence interference | shares compounds with SENP7 inh | 39% of 6,200 active;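 active = mean inhibition above about 50% when retested at one dose, limit read from the data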;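 note: plate controls were DMSO wells with completed reaction for no effect and substrate without enzyme for full effect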
The depositor's hits bear a star; i = inactive; nt = no result shown; ! = not active in a repeat. The list is not random: actives were taken first. Their share in the collection is about 2.9%.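 Rule for the calls, unless noted: active = mean inhibition above about 50% in the one-dose retest (limit read from the data); inactive = the rest.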

SMILES | SENP8 block-1 | SENP7 inh | SENP1 FRET inh | SENP6 block | SENP8 block-2 | HSP90 inh | SENP8 confirm | SENP6 conf | SENP7 conf | Casp3 select | Luc interf
COc1ccc(C(=O)Nc2ccc([N+](=O)[O-])cn2)cc1OC | 13 | 2 | 0 | -2 | -10 | -2 | nt | nt | nt | nt | nt
CCOC(=O)c1cnc2c(-c3ccccc3)c(C)nn2c1N | -346 | 1 | -1 | -14 | -7 | 3 | nt | nt | nt | nt | nt
COc1c(Cl)cccc1-c1cn2ccc(C)cc2n1 | -367 | 94* | -2 | 90* | 84* | 3 | 90* | 91* | 100* | 90* | 30
O=C1C=C(NCc2ccccc2)c2ccccc2C1=O | -363 | nt | -66 | nt | nt | 12 | nt | nt | nt | nt | nt
CC(=O)C(=Cc1ccccc1)c1ccccc1 | 15 | nt | -1 | nt | nt | nt | nt | nt | nt | nt | nt
COc1ccc2nc(SCC(C)=O)c(C#N)cc2c1 | -52 | 60* | 45 | 69* | 61* | -6 | 0 | 72* | 92* | 72* | 52*
Cc1cccnc1NC(=O)c1ccc(Cl)c(S(=O)(=O)N2CCCCC2)c1 | -2 | 6 | 0 | 5 | 1 | nt | nt | nt | nt | nt | nt
CC[C@@H](C)C(NC(=O)OC(C)(C)C)c1cn([C@@H](Cc2ccc(O)cc2)C(=O)N2CCN(C(=O)OC(C)(C)C)CC2)nn1 (some centres undefined) | 3 | 33 | 4 | 82* | 48 | 12 | -1 | -5 | 0 | 6 | 7
CCn1cnc2sc(-c3ccccc3)cc2c1=O | -29 | 10 | 0 | 58* | 21 | -2 | 37 | 30 | 65* | 50 | 44
CC1=C(C(=O)N(C)C)CC(CC(=O)NC(c2ccccc2)c2ccccc2)C(=O)N1CCC1=CCCCC1 (centres undefined) | 1 | nt | -1 | nt | nt | nt | nt | nt | nt | nt | nt
c1ccc(-c2nnc(-c3ccccc3)o2)cc1 | 12 | 92* | 2 | 87* | 79* | -1 | 72* | 82* | 96* | 88* | 66*
O=C(/C=C/Nc1ccccc1)c1ccc(Cl)cc1Cl | -39 | 87* | -26 | 3 | 83* | 9 | 89* | 92* | 98* | 82* | 64*
c1ccc([C@H]2CN3C(=N2)Sc2ccccc23)cc1 | 14 | 88* | 1 | 93* | 89* | nt | 93* | 93* | 100* | 88* | 92*
COc1ccc(-c2nc(-c3ccccn3)no2)cc1 | 10 | 100* | 1 | 98* | 97* | 94* | 9 | 101* | 104* | 100* | 98*
COc1ccc(/C(N)=N/OC(=O)Cc2cccs2)cc1 | 5 | 1 | 2 | 51* | 9 | -2 | 30 | 28 | 67* | 26 | 33
CCCc1ccc(-c2cc(C(=O)NN3CCOCC3)c3ccccc3n2)cc1 | -6 | 1 | 1 | -2 | 2 | -4 | nt | nt | nt | nt | nt
Cc1cccc(-c2nsc(SCC(=O)N3CCCC3)n2)c1 | 33 | 67* | 0 | 80* | 49 | 4 | 59* | 65* | 87* | 77* | 55*
CCCCc1ccc(NC(=O)c2cnccn2)cc1 | 19 | 92* | 1 | 85* | 85* | 17* | 92* | 95* | 101* | 86* | 58*
On1c(-c2ccccc2)nc2ccccc21 | -2 | -6 | 1 | -29 | -6 | 2 | nt | nt | nt | nt | nt
Cc1ccc(-n2nc3ccc(N)cc3n2)cc1Cl | -300 | 22 | -24 | 90* | 87* | 1 | 12 | 63* | 76* | 63* | 2
Oc1c(Br)cc(Br)cc1/C=N/Nc1ccc(Cl)nn1 | 12 | nt | -7 | nt | nt | 1 | nt | nt | nt | nt | nt
CCOC(=O)NNc1ccc2nonc2c1[N+](=O)[O-] | nt | 12 | nt | 64* | 61* | 10 | 66* | 80* | 42 | 30 | 6
CCOC(=O)c1sc(NC(=O)/C=C/c2c(F)cccc2Cl)nc1C | -332 | 2 | -5 | 4 | 3 | 2 | nt | nt | nt | nt | nt
O=[N+]([O-])c1ccccc1CSc1nc2ccccc2o1 | 17 | 9 | 4 | 55* | 29 | 0 | 18 | 14 | 49 | 7 | 9
COc1ccc(C(=O)Nc2nc3ccc(OC)cc3s2)cc1 | -280 | -2 | 0 | 17 | -15 | 4 | nt | nt | nt | nt | nt
SMILES | SENP8 block-1 | SENP7 inh | SENP1 FRET inh | SENP6 block | SENP8 block-2 | HSP90 inh | SENP8 confirm | SENP6 conf | SENP7 conf | Casp3 select | Luc interf
CC1Cc2c([nH]c3ccccc23)C(=O)N1 (centres undefined) | -35 | 9 | 0 | -8 | -16 | 1 | nt | nt | nt | nt | nt
Nc1c(N(Cc2ccccc2)C(=O)COc2ccc(F)cc2Cl)c(=O)[nH]c(=O)n1Cc1ccccc1 | -3 | -11 | 1 | -30 | -19 | nt | nt | nt | nt | nt | nt
N/C(=N\OC(=O)c1cccc(F)c1)c1ccccc1 | 13 | 95* | 1 | 91* | 77* | -2 | 83* | 85* | 97* | 92* | 78*
O=C(COc1cc2oc(=O)c3c(c2cc1Cl)CCC3)Nc1cccnc1 | -71 | 67* | -4 | 23 | 1 | 2 | 13 | 8 | 16 | 15 | 3
Cc1nn(C(=O)c2ccc3c(c2)OCO3)c(N)c1-c1ccccc1 | 8 | 65* | 8 | 83* | 59* | 11 | 5 | 78* | 96* | 68* | 37
COc1ccc(N(CC(=O)Nc2ccccc2F)S(=O)(=O)c2ccc(OC)c(OC)c2)cc1 | 21 | -9 | 2 | 1 | 13 | 2 | nt | nt | nt | nt | nt
COc1ccc(-c2nc(-c3cccnc3)no2)cc1 | -2 | 84* | 1 | 77* | 67* | 8 | 78* | 78* | 96* | 86* | 48
O=C(N/N=C/c1ccc(F)cc1)c1ccc(Br)cc1 | 10 | -4 | -2 | 1 | -12 | 2 | nt | nt | nt | nt | nt

Screening data from PubChem.
